Laboratory results: ChEMBL document CHEMBL1155073, “Molecular recognition of a DNA:RNA hybrid: sub-nanomolar binding by a neomycin-methidium conjugate” (Bioorg Med Chem Lett, 2008)

Columns and labels:
[1] = Binding affinity to synthetic poly(dA):poly(rU) DNA:RNA hybrid assessed as association constant at 20 degC
In short: (§1)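 Apparent association constant is estimated from the UV/CD melting-temperature shift (Eq. 1). Binding stoichiometry n comes from fluorescence titrations, duplex melting enthalpy from DSC, and free ligand is taken as half the total. The value is extrapolated to 20 °C by integrated van't Hoff using dilution-corrected excess-site ITC enthalpies (15, 20, 25 °C) and derived ΔCp. Buffer: 10 mM sodium cacodylate, 0.5 mM EDTA, 100 mM NaCl, pH 5.5.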

[2] = Binding affinity to synthetic poly(rA):poly(rU) RNA duplex assessed as association constant at 20 degC
[3] = Binding affinity to synthetic poly(dA-dT):poly(dA-dT) DNA: DNA duplex assessed as melting temperature at 2.2 uM
In short: (§2)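 Thermal denaturation of each nucleic acid (20 µM/bp) with ligand at 2.2 µM, with melting temperatures read from UV and CD melting profiles. ΔTm is taken against the ligand-free Tm0.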

[4] = Binding affinity to synthetic poly(dA-dT):poly(dA-dT) DNA:DNA duplex assessed as association constant at 20 degC; in short: as §1
[5] = Binding affinity to synthetic poly(rA):poly(rU) RNA:RNA duplex assessed as melting temperature at 2.2 uM; in short: as §2
[6] = Binding affinity to synthetic poly(dA):poly(rU) DNA:RNA hybrid assessed as melting temperature at 2.2 uM; in short: as §2
[7] = Binding affinity to synthetic poly(rA):poly(rU) DNA:RNA hybrid assessed as association constant at 20 degC; in short: as §1
[8] = Binding affinity to synthetic poly(dA):poly(dT) DNA:DNA duplex assessed as change in melting temperature at 2.2 uM; in short: as §2
[9] = Binding affinity to synthetic poly(rA):poly(dT) DNA:RNA hybrid assessed as melting temperature at 2.2 uM; in short: as §2
[10] = Binding affinity to synthetic poly(dA):poly(dT) DNA:DNA duplex assessed as melting temperature at 2.2 uM; in short: as §2
[11] = Binding affinity to synthetic poly(dA):2poly(dT) DNA:DNA duplex assessed as melting temperature at 2.2 uM; in short: as §2
[12] = Binding affinity to synthetic poly(dA): 2poly(dT) DNA:DNA duplex assessed as change in melting temperature at 2.2 uM; in short: as §2
[13] = Binding affinity to synthetic poly(dA):poly(rU) DNA:RNA hybrid assessed as change in melting temperature at 2.2 uM; in short: as §2
[14] = Binding affinity to synthetic poly(rA):poly(dT) DNA:RNA hybrid assessed as change in melting temperature at 2.2 uM; in short: as §2
DNA [15] = experiment: Binding affinity to calf thymus DNA assessed as melting temperature at 2.2 uM; format: nucleic-acid assay; conditions: Bos taurus; in short: as §2
[16] = Binding affinity to synthetic poly(rA):poly(rU) RNA:RNA duplex assessed as change in melting temperature at 2.2 uM; in short: as §2
[17] = Binding affinity to synthetic poly(dA-dT):poly(dA-dT) DNA:DNA duplex assessed as change in melting temperature at 2.2 uM; in short: as §2
[18] = Binding affinity to synthetic A-site RNA assessed as melting temperature at 2.2 uM; in short: as §2
[19] = Binding affinity to synthetic poly(dG):poly(dC) DNA:DNA duplex assessed as melting temperature at 2.2 uM; in short: as §2
[20] = Binding affinity to synthetic A-site RNA assessed as change in melting temperature at 2.2 uM; in short: as §2
DNA [21] = experiment: Binding affinity to calf thymus DNA assessed as change in melting temperature at 2.2 uM; format: nucleic-acid assay; conditions: Bos taurus; in short: as §2

Compound | Ka [1] | Ka [2] | Tm [3] [°C] | Ka [4] | Tm [5] [°C] | Tm [6] [°C] | further results
NC[C@@H]1O[C@H](O[C@H]2[C@@H](O)[C@H](O[C@@H]3[C@@H](O)[C@H](N)C[C@H](N)[C@H]3O[C@H]3O[C@H](CN)[C@@H](O)[C@H](O)[C@H]3N)O[C@@H]2CO)[C@H](N)[C@@H](O)[C@@H]1O | 9.9 ×10⁶ /M | 2.6 ×10⁷ /M | 62.9 | 7 ×10⁴ /M | 64.7 | 65.8 | –
CC[n+]1c(-c2ccccc2)c2cc(N)ccc2c2ccc(N)cc21 | 9.3 ×10⁶ /M | – | 63.2 | 2 ×10⁵ /M | 64.2 | 61.8 | Ka [7]: 1.8 ×10⁶ /M
C[n+]1c(-c2ccc(C(=O)NCCSC[C@H]3O[C@@H](O[C@@H]4[C@@H](O)[C@H](N)C[C@H](N)[C@H]4O[C@H]4O[C@H](CN)[C@@H](O)[C@H](O)[C@H]4N)[C@H](O)[C@@H]3O[C@H]3O[C@@H](CN)[C@@H](O)[C@H](O)[C@H]3N)cc2)c2cc(N)ccc2c2ccc(N)cc21 | 4.8 ×10¹⁰ /M | 2.1 ×10⁹ /M | 66.2 | 1 ×10⁶ /M | 77 | 90.5 | ΔTm [8]: 7.7 °C; Tm [9]: 82.4 °C; Tm [10]: 76.1 °C; Tm [11]: 75.9 °C; ΔTm [12]: 7.7 °C; ΔTm [13]: 46.9 °C; ΔTm [14]: 20.1 °C; Tm (DNA [15]): > 95 °C; ΔTm [16]: 34.3 °C; ΔTm [17]: 7.4 °C; Tm [18]: 79.8 °C; Tm [19]: > 95 °C; ΔTm [20]: 8.1 °C; ΔTm (DNA [21]): > 8.1 °C
